# Measurements published in ChEMBL document CHEMBL1144771, “Synthesis of 1-substituted 3-pyridinylmethylidenylindolin-2-ones and 1-substituted 3-quinolinylmethylidenylindolin-2-ones as the enhancers of ATRA-induced differentiation in HL-60 cells” (Bioorg Med Chem, 2008).
# Activity calls are given as the source filed them. The rule behind the calls is not given here.
# Legend:
# [1] = system: HL-60; test: Induction of cell differentiation in human HL60 cells at 5.0 uM after 72 hrs by NBT reduction assay; assay type: functional
# [2] = system: HL-60; test: Cytotoxicity against human HL60 cells at 1.0 uM after 72 hrs by MTT assay relative to control; assay type: functional
# In short: (§1)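 Log-phase HL-60 cells at 4×10^4 cells/mL in RPMI-1640 with 10% FBS, 37 °C, 5% CO2. Treated 72 h with compound, with or without 5 nM ATRA. Cells washed in cold PBS, given MTT (5 mg/mL solution) in HBSS for 2 h at 37 °C in the dark. Formazan dissolved in DMSO, absorbance read at 570 nm. Viability given as % of vehicle control; means ± SD, four independent experiments.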
# [3] = system: HL-60; test: Cytotoxicity against human HL60 cells at 2.5 uM after 72 hrs by MTT assay relative to control; assay type: functional; in short: as §1
# [4] = system: HL-60; test: Induction of cell differentiation in human HL60 cells at 1.0 uM after 72 hrs by NBT reduction assay; assay type: functional
# [5] = system: HL-60; test: Induction of cell differentiation in human HL60 cells at 2.5 uM after 72 hrs by NBT reduction assay relative to control; assay type: functional
# [6] = system: HL-60; test: Cytotoxicity against human HL60 cells at 5.0 uM after 72 hrs by MTT assay; assay type: functional, cell-based; in short: as §1
# [7] = system: HL-60; test: Cytotoxicity against human HL60 cells at 5.0 uM after 72 hrs by MTT assay relative to control; assay type: functional; in short: as §1
# [8] = system: HL-60; test: Induction of cell differentiation in human HL60 cells at 2.5 uM after 72 hrs by NBT reduction assay; assay type: functional
# [9] = system: HL-60; test: Cytotoxicity against human HL60 cells after 72 hrs by MTT assay; assay type: functional, cell-based; in short: as §1
# [10] = system: HL-60; test: Induction of cell differentiation in human HL60 cells at 2.0 uM after 72 hrs by NBT reduction assay relative to control; assay type: functional
# [11] = system: HL-60; test: Induction of cell differentiation in human HL60 cells at 0.5 uM after 72 hrs by NBT reduction assay; assay type: functional
# [12] = system: HL-60; test: Cytotoxicity against human HL60 cells at 2 uM after 72 hrs by MTT assay relative to control; assay type: functional; in short: as §1
# [13] = system: HL-60; test: Cytotoxicity against human HL60 cells at 0.5 uM after 72 hrs by MTT assay; assay type: functional; in short: as §1
# [14] = system: HL-60; test: Cytotoxicity against human HL60 cells at 0.5 uM after 72 hrs by MTT assay relative to control; assay type: functional; in short: as §1
# [15] = system: HL-60; test: Cytotoxicity against human HL60 cells at 1.0 uM after 72 hrs by MTT assay; assay type: functional; in short: as §1
# [16] = system: HL-60; test: Cytotoxicity against human HL60 cells at 0.1 uM after 72 hrs by MTT assay relative to control; assay type: functional; in short: as §1
# [17] = system: HL-60; test: Induction of cell differentiation in human HL60 cells at 0.1 uM after 72 hrs by NBT reduction assay; assay type: functional
# [18] = system: HL-60; test: Induction of cell differentiation in human HL60 cells at 5.0 uM after 72 hrs by NBT reduction assay relative to control; assay type: functional
# [19] = system: HL-60; test: Induction of cell differentiation in human HL60 cells at 10.0 uM after 72 hrs by NBT reduction assay; assay type: functional
# [20] = system: HL-60; test: Cytotoxicity against human HL60 cells at 10.0 uM after 72 hrs by MTT assay relative to control; assay type: functional; in short: as §1
# [21] = system: HL-60; test: Cytotoxicity against human HL60 cells at 2.5 uM after 72 hrs by MTT assay; assay type: functional; in short: as §1
# [22] = system: HL-60; test: Cytotoxicity against human HL60 cells at 1.0 uM after 72 hrs by MTT assay relative to ATRA; assay type: functional; settings: in the assay text read “relative to control” for “relative to ATRA”; in short: as §1
# [23] = Cytotoxicity against human leukocytes after 48 hrs by MTT assay; assay type: cell-based; settings: Leukocyte
# In short: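 Human normal leukocytes in RPMI-1640 with 10% FBS. Treated with vehicle, compound alone, or compound plus 5 nM ATRA; 48 h per the legend (72 h per methods). Viability by MTT with formazan absorbance at 570 nm; 50% growth-inhibition concentration reported. Means ± SD, four experiments.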
# [24] = system: HL-60; test: Cell cycle arrest in human HL60 cells assessed as increase in G0/G1 phase accumulation at 2 uM after 72 hrs by flow cytometry; assay type: functional
# In short: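 HL-60 cells at 4×10^4 cells/mL, 72 h with vehicle, ATRA (5 nM or 1 µM), 2 µM compound alone, or 2 µM compound plus 5 nM ATRA. Cells fixed in 70% ice-cold ethanol at -20 °C overnight. Stained 30 min at 37 °C in the dark with 1% Triton X-100, 0.1 mg/mL RNase and 4 µg/mL propidium iodide. G0/G1 fraction by flow cytometry; means ± SD, four experiments.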
# [25] = system: HL-60; test: Cytotoxicity against human HL60 cells at 2 uM after 72 hrs by MTT assay; assay type: functional, cell-based; in short: as §1
# [26] = system: HL-60; test: Induction of cell differentiation in human HL60 cells at 2.0 uM after 72 hrs by NBT reduction assay; assay type: functional, cell-based
# [27] = system: HL-60; test: Effect on morphology in human HL60 cells assessed as population of horseshoe-shape nuclei at 2 uM after 72 hrs; assay type: functional, cell-based
# In short: (§2)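 HL-60 cells (4×10^4) treated 72 h with vehicle, 2 µM compound alone, 2 µM compound plus 5 nM ATRA, 5 nM ATRA, or 1 µM ATRA. Unstained cells examined for spindle shape at 200× magnification. Liu's-stained cells examined by optical microscopy for horseshoe-shaped nuclei.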
# [28] = system: HL-60; test: Effect on morphology in human HL60 cells assessed as spindle-shape at 2 uM after 72 hrs; assay type: functional, cell-based; in short: as §2
SMILES,Activity [1],Activity [2] [%],Activity [3] [%],Activity [4],Activity [7] [%],Activity [8],"IC50 ([9]; Homo sapiens, HL-60, 72 h) [µM]",Activity [11] [%],other results
CC(c1ccccc1)N1C(=O)/C(=C\c2ccnc3ccccc23)c2ccccc21 (centres undefined),Toxic,72.6,31,1.2%,–,–,–,–,Activity [5]: 20.8%; Activity [6]: Toxic
CC(c1ccccc1)N1C(=O)/C(=C\c2ccccn2)c2ccccc21 (centres undefined),2%,90,87.1,0.7%,55.7,0.7%,5.9,–,–
CC(c1ccccc1)N1C(=O)/C(=C/c2cnc3ccccc3c2)c2ccccc21 (centres undefined),–,82.9,–,4.3%,–,–,1.4,0.8,Activity [10]: 37.7%; Activity [12]: 25.5%; Activity [13]: 109.9%
O=C1/C(=C\c2ccncc2)c2ccccc2N1Cc1ccc2ccccc2c1,–,–,–,Toxic,–,–,–,0.7,Activity [14]: 59.6%; Activity [15]: Toxic; Activity [16]: 78.2%; Activity [17]: 0.8%
O=C1/C(=C\c2ccncc2)c2ccccc2N1Cc1ccccc1,–,85.6,24.4,1.2%,–,–,1.9,0.3,Activity [13]: 101%; Activity [5]: 7%
O=C1/C(=C\c2cccnc2)c2ccccc2N1Cc1ccccc1,2.7%,93.2,75.9,0.7%,25.4,0.8%,3.8,–,–
CC(c1ccccc1)N1C(=O)/C(=C\c2cccnc2)c2ccccc21 (centres undefined),–,88,87,0.8%,19.6,2.5%,3.3,–,Activity [5]: 2.5%
CC(c1ccccc1)N1C(=O)/C(=C\c2cnc3ccccc3c2)c2ccccc21 (stereo in doubt; 25Z),–,82.3,–,3.8%,–,–,1.5,1.3,Activity [10]: 40.8%; Activity [12]: 20.3%; Activity [13]: 116.1%
O=C1/C(=C\c2ccc3ccccc3n2)c2ccccc2N1Cc1ccccc1,4.4%,82.7,55.7,2%,12.2,2%,2.8,–,–
O=C1/C(=C\c2cnc3ccccc3c2)c2ccccc2N1Cc1ccccc1,–,–,70.6,0.7%,10.9,0.8%,3.2,–,Activity [18]: 23.6%; Activity [15]: 117.4%
O=C1/C(=C\c2ccnc3ccccc23)c2ccccc2N1Cc1ccccc1,2.1%,85.2,–,0.8%,73.8,–,10.6,–,Activity [19]: 4.7%; Activity [20]: 51.2%
O=C1/C(=C\c2ccccn2)c2ccccc2N1Cc1ccccc1,3.4%,–,–,0.7%,24.7,0.7%,3.6,–,Activity [15]: 116.6%; Activity [21]: 98.5%
O=C1/C(=C\c2cc[n+]([O-])cc2)c2ccccc2N1Cc1ccccc1,–,–,43.4,1.6%,22,3.2%,2.9,–,Activity [18]: 11.5%; Activity [22]: 90%
O=C1/C(=C\c2ccncc2)c2ccccc2N1Cc1cccc2ccccc12,–,–,–,0.5%,–,Toxic,–,0.8,Activity [13]: 103.6%; Activity [15]: 90.8%; Activity [21]: Toxic
CC(c1ccccc1)N1C(=O)/C(=C\c2cnc3ccccc3c2)c2ccccc21 (stereo in doubt; 25) [listing 1 of 2 here],–,70.9,–,0.3%,–,–,–,0.8,Activity [10]: 33.9%; IC50 [23]: 14 µM; Activity [14]: 89.5%; Activity [24]: 49.8%; Activity [12]: 24.7%; IC50 ([9]; hl-60): 1.4 µM
CC(c1ccccc1)N1C(=O)/C(=C\c2ccc3ccccc3n2)c2ccccc21 (centres undefined),–,–,81.3,0.8%,18.5,1%,3.4,–,Activity [18]: 15%; Activity [15]: 103.2%
CC(c1ccccc1)N1C(=O)/C(=C\c2ccncc2)c2ccccc21 (centres undefined),–,49.2,–,0.8%,–,–,–,1,Activity [25]: Toxic; Activity [14]: 66.7%; Activity [26]: Toxic
CC(c1ccccc1)N1C(=O)/C(=C\c2cnc3ccccc3c2)c2ccccc21 (stereo in doubt; 25) [listing 2 of 2 here],–,–,–,–,–,–,–,–,Activity [27]: Active; Activity [28]: Active
